Reference: paper PMC3725831 (European journal of inorganic chemistry, 2011)
Read-outs that look alike come from different tables or passages of the source.

Key:
[1] = tested on: HCT-116 (human colon carcinoma); assay: MTS cytotoxicity assay, HCT-116 cells; format: cell-based
Procedure, shortened: (§1)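 Cells grown in McCoy's 5a with 10% FBS, 1% NEAA and 2% HEPES at 37 °C, 5% CO2, then seeded at 2000–5,000/well 24 h before dosing. Test compound in DMSO (<0.5% final) was given as six-point 4-fold serial dilutions for 24, 48 or 72 h. Read-out was MTS plus phenazine methosulphate for 3 h, OD490 versus DMSO controls. IC50 from curves; mean ± SE, three replications.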

[2] = tested on: HT-29 (human colon adenocarcinoma); assay: MTS cytotoxicity assay, HT-29 cells; format: cell-based
Procedure, shortened: as §1

[3] = tested on: Caco-2 (human epithelial colorectal adenocarcinoma); assay: MTS cytotoxicity assay, Caco-2 cells; format: cell-based
[4] = tested on: CCD-18Co (human colon fibroblasts); assay: MTS cytotoxicity assay, non-cancerous CCD-18Co cells; format: cell-based
Procedure, shortened: as §1, with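 “Colon fibroblasts” for “Cells”, “EMEM” for “McCoy's 5a”, “1% L-glutamine” for “2% HEPES”, “CO2; used at PDL 26–35. Seeded” for “CO2, then seeded”, “MTS/phenazine” for “MTS plus phenazine”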

[5] = tested on: cancer and normal colon cells; conditions: both cell lines (cancer and normal colon cells); cited from earlier work
[6] = tested on: cisplatin-resistant ovarian and testicular cancer cell lines; conditions: ref 9c; cited from earlier work

COc1cc([C@@H]2c3cc4c(cc3[C@@H](O[C@@H]3O[C@@H]5CO[C@@H](C)O[C@H]5[C@H](O)[C@H]3O)[C@H]3COC(=O)[C@H]23)OCO4)cc(OC)c1O [Etoposide]
IC50 ([1]; HCT-116, 24 h, read-out: IC50 HCT-116 24 hours): 40.8 ± 0.5 µM | IC50 ([1]; HCT-116, 48 h, read-out: IC50 HCT-116 48 hours): 36.2 ± 2 µM | IC50 ([1]; HCT-116, 72 h, read-out: IC50 HCT-116 72 hours): 38.4 ± 1.2 µM | IC50 ([2]; HT-29, 24 h, read-out: IC50 HT-29 24 hours): 19.2 ± 0.8 µM | IC50 ([2]; HT-29, 48 h, read-out: IC50 HT-29 48 hours): 17.3 ± 1.9 µM | IC50 ([2]; HT-29, 72 h, read-out: IC50 HT-29 72 hours): 15.8 ± 2.4 µM | IC50 ([3]; Caco-2, 24 h, read-out: IC50 Caco-2 24 hours): 47.6 ± 0.8 µM | IC50 ([3]; Caco-2, 48 h, read-out: IC50 Caco-2 48 hours): 46.2 ± 1.9 µM | IC50 ([3]; Caco-2, 72 h, read-out: IC50 Caco-2 72 hours): 40.9 ± 1.5 µM | IC50 ([4]; 24 h, read-out: IC50 CCD-18Co 24 hours): 82.5 ± 3.1 µM | IC50 ([4]; 48 h, read-out: IC50 CCD-18Co 48 hours): 79.2 ± 1.2 µM | IC50 ([4]; 72 h, read-out: IC50 CCD-18Co 72 hours): 73.2 ± 1.9 µM

N.N.[Cl][Pt][Cl] [Cisplatin]
inhibition of cell proliferation [5]: about 70%

Cc1ccnc2c1ccc1c(C)ccnc12.Cc1ccnc2c1ccc1c(C)ccnc12.O=S(=O)([O-])[O-].[O]=[V+2] [metvan, bis(4,7-dimethyl-1,10-phenanthroline)sulfatooxovanadium(IV)]
effectiveness against cisplatin-resistant cancer cell lines [6]: highly effective
